Test results taken from ChEMBL document CHEMBL1909534, “Solvent-free, microwave assisted Knoevenagel condensation of novel 2,5-disubstituted indole analogues and their biological evaluation” (Eur J Med Chem, 2011).
Activity calls are given as the source filed them. No cut-off for these calls is given here.

Experiments:
[1] = system: Radical scavenging activity; experiment: Antioxidant activity assessed as DPPH free radical scavenging activity after 20 mins; type: functional
Procedure, shortened: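 DPPH method: samples at 10, 50 and 100 μg/100 μl made up to 100 μl with MeOH, mixed with 5 mL 0.1 mM methanolic DPPH, shaken, left 20 min at 27 °C; A517 read against control without sample. % scavenging = (control OD − sample OD)/control OD × 100. BHA as standard.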

[2] = Antioxidant activity assessed as equivalents of ascorbic acid at 10 to 500 ug after 90 mins; type: functional
Procedure, shortened: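 Phosphomolybdenum method: 10, 50 and 500 μg samples mixed with 1.9 mL reagent (0.6 M sulfuric acid, 28 mM sodium phosphate, 4 mM ammonium molybdate), held 90 min at 95 °C, cooled, A695 read against blank. Values are μg ascorbic acid equivalents per mg, taken from an ascorbic acid standard curve.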

[3] = Antioxidant activity assessed as ferric ion reducing ability at after 20 mins by spectrophotometric analysis; type: functional
Procedure, shortened: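 10, 50 and 500 μg samples in 2.5 mL 200 mmol/L sodium phosphate pH 6.6 plus 2.5 mL 1% potassium ferricyanide, 20 min at 50 °C. Then 2.5 mL 10% TCA added; 5 mL of this mixed with 5 mL water and 1 mL 0.1% FeCl3, and A700 read. BHA as standard.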

A549 = experiment: Cytotoxicity against human A549 cells by MTT assay; type: functional, cell-based
Procedure, shortened: (§1)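 Cells grown in RPMI 1640 with 10% FCS, penicillin 100 U/mL and streptomycin 100 μg/mL at 37 °C, 5% CO₂. Seeded at 1 × 10⁵ cells/well. Compounds diluted in DMSO, tested at 0–100 µg/mL. Viability read by MTT kit, with medium-only wells as control. IC50 derived by non-linear regression from three independent experiments.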

HEp-2 = experiment: Cytotoxicity against human Hep2 cells by MTT assay; type: functional, cell-based; procedure, shortened: as §1
HeLa = experiment: Cytotoxicity against human HeLa cells by MTT assay; type: functional, cell-based; procedure, shortened: as §1

SMILES: O=C1NC(=O)C(=Cc2c[nH]c3ccccc23)C(=O)N1
- Activity [1]: Dose-dependent effect
- Activity [2]: Active
- Activity [3]: Dose-dependent effect
- IC50 (A549): 77.4 µM
- IC50 (HEp-2): > 100 µM
- IC50 (HeLa): 74 µM

SMILES: CC1=NNC(=O)/C1=C/c1c(-c2ccccc2)[nH]c2ccc(Cl)cc12
- Activity [1]: Dose-dependent effect
- Activity [2]: Active
- Activity [3]: Dose-dependent effect
- IC50 (A549): 1 µM
- IC50 (HEp-2): 7.9 µM
- IC50 (HeLa): 2.1 µM

SMILES: COc1cccc2c1C(=O)c1c(O)c3c(c(O)c1C2=O)C[C@@](O)(C(=O)CO)C[C@@H]3O[C@H]1C[C@H](N)[C@H](O)[C@H](C)O1 [DOXORUBICIN]
- IC50 (A549): 0.7 µM
- IC50 (HEp-2): 8.7 µM
- IC50 (HeLa): 0.71 µM

SMILES: Cc1ccc2[nH]c(-c3ccccc3)c(C=C3C(=O)NC(=S)NC3=O)c2c1
- Activity [1]: inactive
- Activity [2]: Active
- Activity [3]: Dose-dependent effect
- IC50 (A549): > 100 µM
- IC50 (HEp-2): > 100 µM
- IC50 (HeLa): > 100 µM

SMILES: O=C1NC(=S)NC(=O)C1=Cc1c(-c2ccccc2)[nH]c2ccc(Cl)cc12
- Activity [1]: Dose-dependent effect
- Activity [2]: Active
- Activity [3]: Dose-dependent effect
- IC50 (A549): 27.5 µM
- IC50 (HEp-2): 45.7 µM
- IC50 (HeLa): 23.5 µM

SMILES: Cc1ccc2[nH]c(-c3ccccc3)c(C=C3C(=O)NC(=O)NC3=O)c2c1
- Activity [1]: inactive
- Activity [2]: Active
- Activity [3]: Dose-dependent effect
- IC50 (A549): > 100 µM
- IC50 (HEp-2): > 100 µM
- IC50 (HeLa): > 100 µM

SMILES: O=C1NC(=O)C(=Cc2c(-c3ccccc3)[nH]c3ccc(Cl)cc23)C(=O)N1
- Activity [1]: Dose-dependent effect
- Activity [2]: Active
- Activity [3]: Dose-dependent effect
- IC50 (A549): 27 µM
- IC50 (HEp-2): > 100 µM
- IC50 (HeLa): 30 µM

SMILES: O=C1NC(=O)/C(=C/c2c[nH]c3ccccc23)S1
- Activity [1]: Dose-dependent effect
- Activity [2]: Active
- Activity [3]: Dose-dependent effect
- IC50 (A549): 87.7 µM
- IC50 (HEp-2): > 100 µM
- IC50 (HeLa): 60.7 µM

SMILES: CC1=NNC(=O)/C1=C/c1c[nH]c2ccccc12
- Activity [1]: Dose-dependent effect
- Activity [2]: Active
- Activity [3]: Dose-dependent effect
- IC50 (A549): 3.4 µM
- IC50 (HEp-2): 1.2 µM
- IC50 (HeLa): 33.1 µM

SMILES: Cc1ccc2[nH]c(-c3ccccc3)c(/C=C3\SC(=O)NC3=O)c2c1
- Activity [1]: inactive
- Activity [2]: Active
- Activity [3]: Dose-dependent effect
- IC50 (A549): > 100 µM
- IC50 (HEp-2): > 100 µM
- IC50 (HeLa): > 100 µM

SMILES: CC1=NNC(=O)/C1=C/c1c(-c2ccccc2)[nH]c2ccc(C)cc12
- Activity [1]: inactive
- Activity [2]: Active
- Activity [3]: Dose-dependent effect
- IC50 (A549): 7.7 µM
- IC50 (HEp-2): 26.3 µM
- IC50 (HeLa): > 100 µM

SMILES: O=C1NC(=O)/C(=C/c2c(-c3ccccc3)[nH]c3ccc(Cl)cc23)S1
- Activity [1]: Dose-dependent effect
- Activity [2]: Active
- Activity [3]: Dose-dependent effect
- IC50 (A549): 4.5 µM
- IC50 (HEp-2): 12.1 µM
- IC50 (HeLa): 7 µM

SMILES: O=C1NC(=S)NC(=O)C1=Cc1c[nH]c2ccccc12
- Activity [1]: Dose-dependent effect
- Activity [2]: Active
- Activity [3]: Dose-dependent effect
- IC50 (A549): 52.3 µM
- IC50 (HEp-2): > 100 µM
- IC50 (HeLa): 63 µM
